ChEMBL document CHEMBL1138950, “Benzimidazole derivatives bearing substituted biphenyls as hepatitis C virus NS5B RNA-dependent RNA polymerase inhibitors: structure-activity relationship studies and identification of a potent and highly selective inhibitor JTK-109” (J Med Chem, 2006)
pEC50, pIC50: −log10 of the molar value.

Assays:
Cytochrome P450 3A4 = Cytochrome P450 3A4 (Homo sapiens, UniProt P08684); assay: Inhibition of CYP450 3A4; format: ADME
Cytochrome P450 2C9 = Cytochrome P450 2C9 (Homo sapiens, UniProt P11712); assay: Inhibition of CYP450 2C9; format: ADME
Rattus norvegicus = assay: Toxicity in rat up to 300 mg/kg/day after 4 weeks; format: organism-based; settings: in vivo, 672 h
[1] = Half life in rat at 10 mg/kg; format: ADME, organism-based; set-up: dose 10 mg/kg; settings: in vivo
[2] = Inhibition of mammalian DNA dependent RNA polymerase
Cytochrome P450 2D6 = Cytochrome P450 2D6 (Homo sapiens, UniProt P10635); assay: Induction of CYP450 2D6; format: ADME
[3] = Plasma concentration in rat at 30 mg/kg, po after 2 hrs; format: ADME, organism-based; set-up: dose 30 mg/kg, route oral
In short: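 Rats dosed orally at 30 mg/kg; plasma sampled at 1 and 2 h; n = 2 or 3.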

[4] = target: T1, RNA-directed RNA polymerase (Hepacivirus hominis, UniProt O39930); assay: Inhibition of HCV 2b NS5B RNA dependent RNA polymerase; set-up: species or system Hepatitis C virus subtype 2b
In short: (§1)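 IC50 from the mean of four independent experiments; standard deviations within 30% of the mean.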

[5] = target: T1, RNA-directed RNA polymerase; assay: Inhibition of HCV 3a NS5B RNA dependent RNA polymerase; in short: as §1
Hepatitis C virus = assay: Inhibition of HCV subgenomic RNA replication in Huh5-2 cells after 48 hrs by replicon assay; format: functional, organism-based, Hepacivirus hominis; settings: Huh-5-2, 48 h
In short: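 Huh-5-2 cells (Huh-7-derived, genotype 1b subgenomic replicon with luciferase reporter) seeded at 5 × 10^3 per well in DMEM with 10% FBS, 37 °C, 5% CO2; compounds added next day, 48 h exposure; luciferase activity read. EC50 is the concentration reducing replication by 50%. Triplicate, mean of three experiments.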

[6] = target: Human immunodeficiency virus type 1 reverse transcriptase (Human immunodeficiency virus 1, UniProt Q72547); assay: Inhibition of HIV reverse transcriptase
[7] = target: T2, DNA polymerase alpha catalytic subunit (Homo sapiens, UniProt P09884); assay: Inhibition of DNA polymerase alpha
T2 sequence (P09884 whole entry): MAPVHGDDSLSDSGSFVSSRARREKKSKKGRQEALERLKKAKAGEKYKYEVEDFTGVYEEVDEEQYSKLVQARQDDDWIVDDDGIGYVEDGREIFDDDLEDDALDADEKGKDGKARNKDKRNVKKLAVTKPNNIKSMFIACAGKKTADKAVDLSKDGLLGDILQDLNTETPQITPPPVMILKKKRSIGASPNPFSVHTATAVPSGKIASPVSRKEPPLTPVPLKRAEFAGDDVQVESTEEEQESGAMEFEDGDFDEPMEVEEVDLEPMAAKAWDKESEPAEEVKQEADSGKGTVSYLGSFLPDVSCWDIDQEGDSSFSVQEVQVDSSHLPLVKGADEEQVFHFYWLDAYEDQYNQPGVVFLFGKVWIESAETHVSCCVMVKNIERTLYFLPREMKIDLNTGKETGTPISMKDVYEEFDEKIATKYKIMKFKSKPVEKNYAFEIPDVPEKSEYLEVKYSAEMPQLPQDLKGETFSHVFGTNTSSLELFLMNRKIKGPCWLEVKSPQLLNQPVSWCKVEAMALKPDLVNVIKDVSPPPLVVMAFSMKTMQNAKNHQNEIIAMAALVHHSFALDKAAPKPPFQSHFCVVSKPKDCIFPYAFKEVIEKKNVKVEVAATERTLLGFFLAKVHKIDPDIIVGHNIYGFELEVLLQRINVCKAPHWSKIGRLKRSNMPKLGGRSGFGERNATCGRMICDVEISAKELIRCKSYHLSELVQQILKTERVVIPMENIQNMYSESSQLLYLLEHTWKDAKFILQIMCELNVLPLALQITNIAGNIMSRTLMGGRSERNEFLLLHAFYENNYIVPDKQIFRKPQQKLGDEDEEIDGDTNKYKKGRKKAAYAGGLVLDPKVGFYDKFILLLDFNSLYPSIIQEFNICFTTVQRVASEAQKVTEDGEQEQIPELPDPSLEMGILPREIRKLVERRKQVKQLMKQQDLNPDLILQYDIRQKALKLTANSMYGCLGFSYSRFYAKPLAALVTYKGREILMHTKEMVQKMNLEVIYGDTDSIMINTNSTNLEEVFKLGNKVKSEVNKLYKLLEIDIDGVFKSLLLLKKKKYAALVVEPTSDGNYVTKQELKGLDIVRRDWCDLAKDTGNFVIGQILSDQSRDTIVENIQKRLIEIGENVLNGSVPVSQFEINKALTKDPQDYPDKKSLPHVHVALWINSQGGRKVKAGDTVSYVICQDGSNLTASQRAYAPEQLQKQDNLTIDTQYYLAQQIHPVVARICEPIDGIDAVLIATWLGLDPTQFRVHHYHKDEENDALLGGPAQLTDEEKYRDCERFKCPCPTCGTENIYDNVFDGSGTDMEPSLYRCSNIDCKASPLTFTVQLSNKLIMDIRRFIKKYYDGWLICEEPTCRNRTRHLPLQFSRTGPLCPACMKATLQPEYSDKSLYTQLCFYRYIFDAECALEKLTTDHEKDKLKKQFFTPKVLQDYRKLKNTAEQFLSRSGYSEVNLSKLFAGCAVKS

[8] = target: T1, RNA-directed RNA polymerase; assay: Inhibition of HCV 1b BK six His-tagged C-terminal truncated 544 amino acid NS5B RNA dependent RNA polymerase; set-up: species or system Hepatitis C virus subtype 1b
In short: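 HCV genotype 1b (BK) NS5B lacking 47 C-terminal residues, His6-tagged, E. coli-expressed; 7 nM enzyme with 5 µg HCV 3′X RNA template-primer, 50 µM each ATP/GTP/CTP, 2 µM UTP plus [3H]-UTP; pH 7.5 Tris, 5 mM MgCl2. Compounds in DMSO (5% final). 60 min at 25 °C; TCA-precipitable radioactivity read. Triplicate, mean of three experiments.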

T1 sequence (O39930 whole entry): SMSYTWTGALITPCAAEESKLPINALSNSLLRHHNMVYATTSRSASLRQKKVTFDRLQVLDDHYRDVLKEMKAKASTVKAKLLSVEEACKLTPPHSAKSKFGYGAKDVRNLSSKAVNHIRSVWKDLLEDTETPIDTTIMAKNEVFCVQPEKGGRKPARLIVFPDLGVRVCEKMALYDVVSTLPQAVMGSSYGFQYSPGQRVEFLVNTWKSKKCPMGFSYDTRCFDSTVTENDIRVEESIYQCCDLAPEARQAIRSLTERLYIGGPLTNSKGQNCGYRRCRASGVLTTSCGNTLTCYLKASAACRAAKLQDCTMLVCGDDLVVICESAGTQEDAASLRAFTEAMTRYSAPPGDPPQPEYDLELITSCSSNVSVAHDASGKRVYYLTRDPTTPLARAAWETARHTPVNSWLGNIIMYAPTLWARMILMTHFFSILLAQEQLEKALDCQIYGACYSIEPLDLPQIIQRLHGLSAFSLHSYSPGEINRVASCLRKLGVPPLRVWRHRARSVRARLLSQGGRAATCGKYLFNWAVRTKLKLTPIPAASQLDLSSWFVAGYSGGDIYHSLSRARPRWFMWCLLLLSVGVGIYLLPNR
Sequence of Cytochrome P450 3A4 (P08684 whole entry): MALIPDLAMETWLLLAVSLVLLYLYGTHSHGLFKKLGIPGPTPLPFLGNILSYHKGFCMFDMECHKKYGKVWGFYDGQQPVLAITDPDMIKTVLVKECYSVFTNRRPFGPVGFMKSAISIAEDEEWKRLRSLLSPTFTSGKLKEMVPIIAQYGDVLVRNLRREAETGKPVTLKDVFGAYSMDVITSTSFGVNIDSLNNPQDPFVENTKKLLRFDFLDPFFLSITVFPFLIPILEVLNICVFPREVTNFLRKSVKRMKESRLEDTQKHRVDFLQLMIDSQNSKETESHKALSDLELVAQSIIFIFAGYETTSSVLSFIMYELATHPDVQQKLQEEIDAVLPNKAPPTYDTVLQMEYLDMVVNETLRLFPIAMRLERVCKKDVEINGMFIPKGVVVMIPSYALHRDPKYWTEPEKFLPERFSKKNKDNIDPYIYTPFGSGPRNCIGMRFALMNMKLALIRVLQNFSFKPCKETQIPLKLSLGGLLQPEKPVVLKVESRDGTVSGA
Sequence of Cytochrome P450 2D6 (P10635 whole entry): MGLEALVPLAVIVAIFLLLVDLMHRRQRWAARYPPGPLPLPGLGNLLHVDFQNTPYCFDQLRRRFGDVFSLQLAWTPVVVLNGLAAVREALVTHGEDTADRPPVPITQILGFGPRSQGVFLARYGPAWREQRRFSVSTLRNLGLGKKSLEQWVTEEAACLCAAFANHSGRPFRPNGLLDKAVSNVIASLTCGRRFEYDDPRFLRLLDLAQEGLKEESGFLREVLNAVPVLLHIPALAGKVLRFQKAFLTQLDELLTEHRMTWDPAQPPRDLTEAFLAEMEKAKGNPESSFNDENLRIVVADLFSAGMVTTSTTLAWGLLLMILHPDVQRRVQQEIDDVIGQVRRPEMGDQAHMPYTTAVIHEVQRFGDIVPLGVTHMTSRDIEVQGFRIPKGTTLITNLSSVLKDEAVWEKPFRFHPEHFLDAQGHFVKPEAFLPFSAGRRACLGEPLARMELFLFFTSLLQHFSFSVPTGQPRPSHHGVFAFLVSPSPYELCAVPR
Sequence of Cytochrome P450 2C9 (P11712 whole entry): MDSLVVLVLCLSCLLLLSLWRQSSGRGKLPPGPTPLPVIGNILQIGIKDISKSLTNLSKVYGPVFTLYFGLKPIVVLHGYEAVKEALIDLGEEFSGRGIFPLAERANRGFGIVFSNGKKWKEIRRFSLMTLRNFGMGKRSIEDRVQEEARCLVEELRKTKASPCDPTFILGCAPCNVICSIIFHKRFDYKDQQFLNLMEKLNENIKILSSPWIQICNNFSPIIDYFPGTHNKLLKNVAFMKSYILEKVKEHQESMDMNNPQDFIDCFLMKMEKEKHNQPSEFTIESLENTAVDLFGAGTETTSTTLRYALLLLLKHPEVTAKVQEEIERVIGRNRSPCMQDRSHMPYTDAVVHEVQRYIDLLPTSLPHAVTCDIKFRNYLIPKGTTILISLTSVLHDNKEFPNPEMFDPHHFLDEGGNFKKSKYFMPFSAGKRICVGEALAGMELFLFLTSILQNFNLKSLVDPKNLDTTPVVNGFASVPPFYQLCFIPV

Inhibition (Cytochrome P450 3A4): Not Active | Inhibition (Cytochrome P450 2C9): Not Active | half-life [1]: 2.1 h | pIC50 [2]: < 5.00 | Activity (Cytochrome P450 2D6): Not Active | concentration at 2 h [3]: 4.5 µM | pIC50 [4]: 5.70 | pIC50 [5]: 7.21 | pEC50 (Hepatitis C virus): 6.49 | pIC50 [6]: < 5.00 | pIC50 [7]: < 5.00 | pIC50 [8]: 7.77
SMILES: O=C(O)c1ccc2c(c1)nc(-c1ccc(OCc3cc(N4CCCC4=O)ccc3-c3ccc(Cl)cc3)cc1F)n2C1CCCCC1
Activity (Rattus norvegicus): Non-toxic
